The term Ki denotes the dissociation constant of the complex between target and ligand, obtained from inhibition or displacement.

These results are taken from ChEMBL document CHEMBL1142963, “Novel sigma receptor ligands: synthesis and biological profile” (J Med Chem, 2007).

Calls of active or inactive are those of the source. No cut-off for these calls is given here. Where only a bound is given, the exact number is not on record here.

Assay [1] concerns the target Sigma non-opioid intracellular receptor 1 (Cavia porcellus, UniProt Q60492). The assay is described as follows: Displacement of [3H](+)-pentazocine from guinea pig brain sigma 1 receptor. In general terms: Loss of bound radioactivity is the signal in a displacement assay; it reports binding, not function.
Assay [2] can be described thus: Displacement of [3H]DTG rom guinea pig brain sigma 2 receptor. More on the design: species or system Cavia porcellus.
Assay [3] is filed under the species Rattus norvegicus. Nature of the assay: Increase in TG-2 expression in albino Wistar rat primary astroglial cells at 25 uM after 24 hrs. In kind it is functional. The procedure, abridged: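 Primary Wistar rat astrocytes at 14 DIV were exposed to ligand 25 µM for 24 h. Densitometric percentage of TG-2 versus untreated control; HUVEC extract as positive control. Mean ± SD of four experiments.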

Assay [4] is filed under the species Rattus norvegicus. The assay is described as follows: Increase in TG-2 expression in albino Wistar rat primary 14 DIV astroglial cell at 25 uM after 24 hrs by CLSM analysis. The assay is classed as functional. The procedure, abridged: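 Astrocytes at 14 DIV were treated with 25 µM for 24 h and fixed in 4% paraformaldehyde for 20 min. They were blocked with 1% normal serum for 1 h, then incubated overnight with anti-TG-2 monoclonal (1:500), followed by FITC and TRITC anti-IgG (1:64, 2 h each). Confocal imaging at fixed settings measured cytosolic and nuclear fluorescence intensity versus control after nonspecific subtraction.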

For assay [5], the species on record is Rattus norvegicus. The assay is described as follows: Increase of caspase 3 cleavage in albino Wistar rat primary astroglial cells at 25 uM after 24 hrs relative to control. In kind it is functional. The method, boiled down:
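Primary astrocytes from 1–2-day-old Wistar rat brains were grown 14 DIV, then exposed to ligand 25 µM for 24 h. Cells were lysed and sonicated, and 30 µg protein was run on 10% SDS-PAGE. Mean ± SD of four experiments; t test.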

The target of assay [6] is D(1A) dopamine receptor (Rattus norvegicus, UniProt P18901). The assay is described as follows: Displacement of [3H]SCH-23390 from rat striatum dopamine D1 receptor. The procedure, abridged: (§1)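 Rat brain tissue by target: striatum for D1, D2 and DAT; olfactory tubercle for D3; cortex for muscarinic, 5-HT3, 5-HT2A, α1, α2, H1, NMDA and SERT; guinea pig cortex for 5-HT4. Inhibitors at seven to nine concentrations. After incubation, samples were filtered on glass fibre filters, washed three times with ice-cold buffer and counted by liquid scintillation. Ki values were derived by curve fitting.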

The target of assay [7] is D(2) dopamine receptor (Rattus norvegicus, UniProt P61169). The assay is described as follows: Displacement of [3H]spiperone from rat striatum dopamine D2 receptor. The method, boiled down:
as §1

Assay [8] deals with 5-hydroxytryptamine receptor 2A (Rattus norvegicus, UniProt P14842). The assay is described as follows: Displacement of [3H]ketanserin from rat cortex 5HT2A receptor. The method, boiled down:
as §1

Assay [9] has as its target 5-hydroxytryptamine receptor 6 (Rattus norvegicus, UniProt P31388). The assay is described as follows: Displacement of [3H]5HT from rat cloned 5HT6 receptor expressed in HEK293 cells. The assay is classed as cell-based. The method, boiled down:
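Membranes from HEK-293 cells expressing cloned rat 5-HT6 receptor. Inhibitors at seven to nine concentrations. After incubation, samples were filtered on glass fibre filters, washed three times with ice-cold buffer and counted by liquid scintillation. Ki values were derived by curve fitting.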

The target in assay [10] is T1, Adrenergic receptor alpha-2 (Rattus norvegicus, UniProt P22086+P19328+P22909).
T1 sequence (P22086 whole entry): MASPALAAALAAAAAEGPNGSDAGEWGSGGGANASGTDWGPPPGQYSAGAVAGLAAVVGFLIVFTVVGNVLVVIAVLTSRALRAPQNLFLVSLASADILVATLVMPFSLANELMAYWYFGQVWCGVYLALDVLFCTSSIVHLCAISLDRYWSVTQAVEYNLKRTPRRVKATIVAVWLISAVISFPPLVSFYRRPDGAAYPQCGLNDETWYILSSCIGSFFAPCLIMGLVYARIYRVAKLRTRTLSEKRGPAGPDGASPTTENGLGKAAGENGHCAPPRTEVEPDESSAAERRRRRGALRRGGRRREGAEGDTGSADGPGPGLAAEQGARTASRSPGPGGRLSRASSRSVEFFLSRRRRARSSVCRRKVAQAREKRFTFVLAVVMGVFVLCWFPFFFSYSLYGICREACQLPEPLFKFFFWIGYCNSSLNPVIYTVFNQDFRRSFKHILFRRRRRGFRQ
T1 sequence (P19328 whole entry): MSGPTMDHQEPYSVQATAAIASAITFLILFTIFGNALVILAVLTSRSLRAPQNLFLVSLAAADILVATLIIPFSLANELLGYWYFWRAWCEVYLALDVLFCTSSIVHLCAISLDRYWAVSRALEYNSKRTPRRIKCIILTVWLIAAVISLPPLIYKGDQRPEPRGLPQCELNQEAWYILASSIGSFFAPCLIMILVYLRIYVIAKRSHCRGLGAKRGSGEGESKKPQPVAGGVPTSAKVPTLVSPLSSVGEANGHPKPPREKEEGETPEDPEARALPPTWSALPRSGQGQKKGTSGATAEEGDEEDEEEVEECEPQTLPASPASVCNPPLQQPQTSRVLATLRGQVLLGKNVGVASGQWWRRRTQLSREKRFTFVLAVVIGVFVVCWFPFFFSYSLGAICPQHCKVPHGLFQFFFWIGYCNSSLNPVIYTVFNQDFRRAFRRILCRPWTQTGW
T1 sequence (P22909 whole entry): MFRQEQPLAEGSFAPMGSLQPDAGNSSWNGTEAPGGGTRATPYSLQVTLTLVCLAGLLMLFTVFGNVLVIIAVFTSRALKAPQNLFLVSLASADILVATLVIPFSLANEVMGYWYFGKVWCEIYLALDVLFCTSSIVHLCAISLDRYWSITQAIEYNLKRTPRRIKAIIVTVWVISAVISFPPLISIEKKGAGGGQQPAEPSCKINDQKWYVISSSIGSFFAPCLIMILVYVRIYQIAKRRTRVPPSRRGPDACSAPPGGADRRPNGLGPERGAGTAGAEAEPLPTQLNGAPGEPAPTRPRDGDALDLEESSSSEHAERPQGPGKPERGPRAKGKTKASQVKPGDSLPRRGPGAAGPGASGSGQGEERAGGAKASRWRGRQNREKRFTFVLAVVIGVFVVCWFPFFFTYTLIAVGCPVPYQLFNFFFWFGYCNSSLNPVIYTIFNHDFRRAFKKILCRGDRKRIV
The assay is described as follows: Displacement of 3H]RX821002 from rat cortex adrenergic alpha-2 receptor. The method, boiled down:
as §1

The target in assay [11] is Muscarinic acetylcholine receptor. The assay is described as follows: Displacement of [3H]QNB from rat cortex muscarinic receptor. The procedure, abridged:
as §1

For assay [12], the target named is Glutamate NMDA receptor. Nature of the assay: Displacement of [3H]CGP-39653 from rat cortex NMDA receptor. The procedure, abridged:
as §1

Assay [13] concerns the target Histamine H1 receptor (Rattus norvegicus, UniProt P31390). Nature of the assay: Displacement of [3H]pyrilamine from rat cortex histamine H1 receptor. The method, boiled down:
as §1

Assay [14] concerns the target Sodium-dependent dopamine transporter (Rattus norvegicus, UniProt P23977). Nature of the assay: Displacement of [3H]WIN-35428 from rat striatum DAT. The method, boiled down: as §1
Assay [15] deals with Sodium-dependent serotonin transporter (Rattus norvegicus, UniProt P31652). Nature of the assay: Displacement of [3H]citalopram from rat cortex SERT. The method, boiled down: as §1
Sodium-dependent serotonin transporter, sequence (P31652 whole entry): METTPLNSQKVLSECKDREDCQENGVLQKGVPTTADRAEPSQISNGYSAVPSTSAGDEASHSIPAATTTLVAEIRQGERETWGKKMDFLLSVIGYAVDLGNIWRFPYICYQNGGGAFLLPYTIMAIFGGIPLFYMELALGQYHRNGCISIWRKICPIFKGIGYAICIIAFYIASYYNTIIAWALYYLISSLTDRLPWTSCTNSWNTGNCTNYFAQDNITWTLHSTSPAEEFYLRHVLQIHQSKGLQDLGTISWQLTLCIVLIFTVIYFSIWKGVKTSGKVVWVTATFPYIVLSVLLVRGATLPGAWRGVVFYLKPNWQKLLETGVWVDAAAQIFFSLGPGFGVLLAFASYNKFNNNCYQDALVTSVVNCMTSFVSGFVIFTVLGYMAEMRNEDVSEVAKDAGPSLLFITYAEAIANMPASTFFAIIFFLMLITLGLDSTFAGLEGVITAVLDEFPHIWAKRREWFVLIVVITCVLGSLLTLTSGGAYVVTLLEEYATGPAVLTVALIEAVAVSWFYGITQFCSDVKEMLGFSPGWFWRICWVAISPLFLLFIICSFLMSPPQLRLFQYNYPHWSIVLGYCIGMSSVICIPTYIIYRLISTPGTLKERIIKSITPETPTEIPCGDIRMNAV

Histamine H1 receptor, sequence (P31390 whole entry): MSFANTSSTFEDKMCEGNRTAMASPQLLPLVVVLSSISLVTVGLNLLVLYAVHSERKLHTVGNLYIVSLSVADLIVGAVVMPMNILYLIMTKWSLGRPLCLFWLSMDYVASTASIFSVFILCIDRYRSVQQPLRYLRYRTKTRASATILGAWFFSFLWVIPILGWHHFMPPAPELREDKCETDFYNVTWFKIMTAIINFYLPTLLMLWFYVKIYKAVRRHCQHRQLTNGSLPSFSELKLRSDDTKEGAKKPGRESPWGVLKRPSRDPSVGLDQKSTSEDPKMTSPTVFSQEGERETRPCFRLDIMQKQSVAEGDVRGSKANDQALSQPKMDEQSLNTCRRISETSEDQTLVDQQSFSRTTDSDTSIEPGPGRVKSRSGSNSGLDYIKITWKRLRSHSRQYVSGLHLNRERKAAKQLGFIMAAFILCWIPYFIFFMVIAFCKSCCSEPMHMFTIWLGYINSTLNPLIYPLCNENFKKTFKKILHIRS
5-hydroxytryptamine receptor 2A, sequence (P14842 whole entry): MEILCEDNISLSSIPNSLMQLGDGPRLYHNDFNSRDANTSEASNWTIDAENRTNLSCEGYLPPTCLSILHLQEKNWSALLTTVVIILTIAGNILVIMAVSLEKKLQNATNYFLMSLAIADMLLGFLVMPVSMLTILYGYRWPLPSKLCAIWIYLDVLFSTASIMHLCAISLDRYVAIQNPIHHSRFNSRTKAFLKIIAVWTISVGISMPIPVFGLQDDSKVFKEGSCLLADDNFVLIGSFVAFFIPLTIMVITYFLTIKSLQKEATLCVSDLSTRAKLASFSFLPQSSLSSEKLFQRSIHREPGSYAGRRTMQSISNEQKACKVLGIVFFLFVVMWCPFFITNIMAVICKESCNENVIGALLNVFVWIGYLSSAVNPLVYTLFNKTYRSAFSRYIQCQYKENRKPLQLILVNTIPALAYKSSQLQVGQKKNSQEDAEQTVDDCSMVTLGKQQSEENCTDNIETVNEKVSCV
Sodium-dependent dopamine transporter, sequence (P23977 whole entry): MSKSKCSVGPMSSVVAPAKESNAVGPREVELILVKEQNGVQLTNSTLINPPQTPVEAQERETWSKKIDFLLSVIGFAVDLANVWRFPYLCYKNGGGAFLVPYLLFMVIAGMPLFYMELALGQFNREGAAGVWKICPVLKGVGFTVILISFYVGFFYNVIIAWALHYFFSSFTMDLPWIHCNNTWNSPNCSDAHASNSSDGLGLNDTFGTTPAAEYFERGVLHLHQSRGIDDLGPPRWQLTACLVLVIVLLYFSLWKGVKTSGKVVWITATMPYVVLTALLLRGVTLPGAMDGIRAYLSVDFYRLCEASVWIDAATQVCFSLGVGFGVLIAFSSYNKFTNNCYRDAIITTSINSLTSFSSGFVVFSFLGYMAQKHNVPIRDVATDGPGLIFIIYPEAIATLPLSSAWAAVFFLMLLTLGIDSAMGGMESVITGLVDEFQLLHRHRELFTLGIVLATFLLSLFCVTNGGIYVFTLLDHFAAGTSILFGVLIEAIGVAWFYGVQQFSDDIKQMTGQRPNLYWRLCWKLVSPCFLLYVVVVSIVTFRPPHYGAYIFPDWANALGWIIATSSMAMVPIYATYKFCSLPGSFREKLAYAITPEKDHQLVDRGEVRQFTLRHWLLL
Sigma non-opioid intracellular receptor 1, sequence (Q60492 whole entry): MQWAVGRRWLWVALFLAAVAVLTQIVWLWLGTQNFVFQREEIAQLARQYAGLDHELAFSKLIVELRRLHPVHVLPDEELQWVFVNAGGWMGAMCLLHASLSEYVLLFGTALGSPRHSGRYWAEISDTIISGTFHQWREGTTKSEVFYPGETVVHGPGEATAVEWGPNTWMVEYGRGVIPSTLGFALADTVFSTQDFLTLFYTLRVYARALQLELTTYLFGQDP
D(1A) dopamine receptor, sequence (P18901 whole entry): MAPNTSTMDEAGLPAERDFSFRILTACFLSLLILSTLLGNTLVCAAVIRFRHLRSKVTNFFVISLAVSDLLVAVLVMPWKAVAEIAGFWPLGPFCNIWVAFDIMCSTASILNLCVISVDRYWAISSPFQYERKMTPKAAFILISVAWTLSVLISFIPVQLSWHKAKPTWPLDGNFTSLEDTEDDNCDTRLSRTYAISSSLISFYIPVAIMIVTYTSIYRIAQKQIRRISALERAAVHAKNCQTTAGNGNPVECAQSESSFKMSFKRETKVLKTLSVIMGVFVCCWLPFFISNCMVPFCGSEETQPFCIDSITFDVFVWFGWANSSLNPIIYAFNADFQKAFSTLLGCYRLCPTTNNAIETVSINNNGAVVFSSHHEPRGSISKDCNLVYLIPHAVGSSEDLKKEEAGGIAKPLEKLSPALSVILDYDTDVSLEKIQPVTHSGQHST
D(2) dopamine receptor, sequence (P61169 whole entry): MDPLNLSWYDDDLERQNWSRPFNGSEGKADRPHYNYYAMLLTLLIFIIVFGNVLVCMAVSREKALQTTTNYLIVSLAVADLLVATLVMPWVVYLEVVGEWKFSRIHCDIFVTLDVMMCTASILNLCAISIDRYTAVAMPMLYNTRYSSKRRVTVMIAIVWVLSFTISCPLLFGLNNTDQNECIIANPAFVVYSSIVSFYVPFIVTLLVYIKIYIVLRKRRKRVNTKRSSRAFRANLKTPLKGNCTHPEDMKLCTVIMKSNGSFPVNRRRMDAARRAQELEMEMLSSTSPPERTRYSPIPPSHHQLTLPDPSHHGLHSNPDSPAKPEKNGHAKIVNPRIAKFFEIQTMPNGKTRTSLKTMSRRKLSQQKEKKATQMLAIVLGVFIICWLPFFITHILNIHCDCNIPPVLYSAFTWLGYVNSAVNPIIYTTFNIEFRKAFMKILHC
5-hydroxytryptamine receptor 6, sequence (P31388 whole entry): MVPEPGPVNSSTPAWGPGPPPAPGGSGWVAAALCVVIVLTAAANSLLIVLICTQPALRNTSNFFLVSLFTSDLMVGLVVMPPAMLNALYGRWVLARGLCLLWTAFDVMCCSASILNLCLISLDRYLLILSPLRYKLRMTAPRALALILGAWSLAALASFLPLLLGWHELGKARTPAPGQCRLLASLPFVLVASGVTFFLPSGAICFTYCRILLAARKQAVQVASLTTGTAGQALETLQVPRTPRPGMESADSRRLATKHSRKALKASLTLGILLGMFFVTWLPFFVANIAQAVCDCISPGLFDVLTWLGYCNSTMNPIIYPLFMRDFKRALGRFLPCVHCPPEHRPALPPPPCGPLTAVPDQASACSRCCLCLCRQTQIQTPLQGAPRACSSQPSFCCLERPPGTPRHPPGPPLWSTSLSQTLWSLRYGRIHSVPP

With `COC(=O)C1(c2ccc(C)cc2)CC1CN1CCC(O)(c2ccccc2)CC1` (stereo not given), the Ki in assay [1] is 0.0015 µM; in assay [2] it was 0.0508 µM; in assay [6] it was more than 10 µM; in [7], 1.28 µM; in assay [8], 3.15 µM; in assay [9] it was more than 10 µM. Besides, the inhibitory constant (Ki) is 9.414 µM in assay [10]; more than 10 µM in [11]; more than 10 µM in [12]; 1.42 µM in [13]; more than 10 µM in [14]; more than 10 µM in assay [15]. Besides, the result in assay [3], in assay [4] and in assay [5] was Active.
